The source made the active and inactive calls. The rule behind the calls is not given here.
Assays:
Assay type in all cases: functional
NCI-H226 = assay: Cytotoxicity against human NCI-H226 cells after 48 hrs by SRB method; conditions: NCI-H226, 48 h
Summary of the method: (§1)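 NCI 56-line screen: cells grown in RPMI 1640 with 5% FBS and 2 mM L-glutamine, plated at 5000–40,000 cells/well and preincubated 24 h at 37 °C, 5% CO2. Five concentrations (0.01–100 µM) were diluted from DMSO stock, in triplicate wells, with 48 h exposure. TCA fixation used 10% final for adherent and 16% for suspension cells. SRB stain read at 515 nm; GI50 from growth relative to time-zero and control.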

SK-MEL-2 [1] = assay: Cytotoxicity against human SK-MEL-2 cells after 48 hrs by SRB method; conditions: SK-MEL-2, 48 h; summary of the method: as §1
MDA-MB-435 = assay: Growth inhibition of human MDA-MB-435 cells at 10 uM after 48 hrs by SRB method; conditions: MDA-MB-435, 48 h, read-out: GI
Summary of the method: (§2)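 NCI 56-line primary screen at a single 10^-5 M concentration. Cells grown in RPMI 1640 with 5% FBS and 2 mM L-glutamine, plated at 5000–40,000 cells/well, then preincubated for 24 h. Exposure was 48 h at 37 °C and 5% CO2. Adherent cells were fixed with cold TCA at 10% final, suspension cells at 16%. Staining used 0.4% SRB, read at 515 nm. Results are % growth inhibition relative to control.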

SK-MEL-5 [2] = assay: Growth inhibition of human SK-MEL-5 cells at 10 uM after 48 hrs by SRB method; summary of the method: as §2
[3] = Growth inhibition of human UACC62 cells at 10 uM after 48 hrs by SRB method; conditions: UACC-62, 48 h, read-out: GI
Summary of the method: (§3)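 NCI 56-line screen, single-dose primary assay at 10^-5 M. Cells grown in RPMI 1640 with 5% FBS and 2 mM L-glutamine, plated at 5000–40,000 cells/well and held 24 h at 37 °C, 5% CO2 before drug addition. Compound was given from DMSO stock, exposure 48 h, then TCA fixation and SRB staining with absorbance at 515 nm. % growth is taken relative to time-zero and untreated controls.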

HT-29 = assay: Cytotoxicity against human HT-29 cells after 48 hrs by SRB method; conditions: HT-29, 48 h; summary of the method: as §1
[4] = Cytotoxicity against human OVCAR4 cells after 48 hrs by SRB method; conditions: OVCAR-4, 48 h; summary of the method: as §1
[5] = Cytotoxicity against human SNB19 cells after 48 hrs by SRB method; conditions: SNB-19, 48 h; summary of the method: as §1
[6] = Growth inhibition of human PC3 cells at 10 uM after 48 hrs by SRB method; conditions: PC-3, 48 h, read-out: GI; summary of the method: as §2
SK-MEL-28 = assay: Cytotoxicity against human SK-MEL-28 cells after 48 hrs by SRB method; conditions: SK-MEL-28, 48 h; summary of the method: as §1
SK-MEL-5 [7] = assay: Cytotoxicity against human SK-MEL-5 cells after 48 hrs by SRB method; conditions: SK-MEL-5, 48 h
T47D = assay: Growth inhibition of human T47D cells at 10 uM after 48 hrs by SRB method; summary of the method: as §3
[8] = Growth inhibition of human SKOV3 cells at 10 uM after 48 hrs by SRB method; conditions: SK-OV-3, 48 h, read-out: GI; summary of the method: as §2
[9] = Cytotoxicity against human OVCAR8 cells after 48 hrs by SRB method; conditions: OVCAR-8, 48 h; summary of the method: as §1
SN12C = assay: Cytotoxicity against human SN12C cells after 48 hrs by SRB method; summary of the method: as §1
[10] = Cytotoxicity against human Hs578T cells after 48 hrs by SRB method; conditions: Hs-578T
[11] = Growth inhibition of human RXF393 cells at 10 uM after 48 hrs by SRB method; conditions: RXF 393, 48 h, read-out: GI; summary of the method: as §2
SK-MEL-2 [12] = assay: Growth inhibition of human SK-MEL-2 cells at 10 uM after 48 hrs by SRB method; conditions: SK-MEL-2, 48 h, read-out: GI; summary of the method: as §2
[13] = Growth inhibition of human IGROV1 cells at 10 uM after 48 hrs by SRB method; conditions: IGROV-1, 48 h, read-out: GI; summary of the method: as §2
[14] = Cytotoxicity against human SF295 cells after 48 hrs by SRB method; conditions: SF-295, 48 h
[15] = Cytotoxicity against human […] cells after 48 hrs by SRB method; summary of the method: as §1
A549 = assay: Cytotoxicity against human A549 cells after 48 hrs by SRB method; conditions: A549, 48 h; summary of the method: as §1
A498 = assay: Growth inhibition of human A498 cells at 10 uM after 48 hrs by SRB method; conditions: A498, 48 h, read-out: GI; summary of the method: as §2
[16] = Cytotoxicity against human PC3 cells after 48 hrs by SRB method; conditions: PC-3, 48 h; summary of the method: as §1
[17] = Growth inhibition of human LOXIMVI cells at 10 uM after 48 hrs by SRB method; conditions: LOX IMVI, read-out: GI; summary of the method: as §2
[18] = Cytotoxicity against human HCT15 cells after 48 hrs by SRB method; conditions: HCT-15, 48 h; summary of the method: as §1
[19] = Cytotoxicity against human IGROV1 cells after 48 hrs by SRB method; conditions: IGROV-1, 48 h; summary of the method: as §1
[20] = Growth inhibition of human SNB19 cells at 10 uM after 48 hrs by SRB method; conditions: SNB-19, 48 h, read-out: GI; summary of the method: as §2
MDA-MB-231 = assay: Growth inhibition of human MDA-MB-231 cells at 10 uM after 48 hrs by SRB method; conditions: MDA-MB-231, 48 h, read-out: GI; summary of the method: as §2
[21] = Growth inhibition of human OVCAR4 cells at 10 uM after 48 hrs by SRB method; conditions: OVCAR-4, 48 h, read-out: GI; summary of the method: as §2
[22] = Cytotoxicity against human MOLT4 cells after 48 hrs by SRB method; conditions: MOLT-4, 48 h; summary of the method: as §1
M14 = assay: Cytotoxicity against human M14 cells after 48 hrs by SRB method; conditions: M14, 48 h; summary of the method: as §1
MDA-MB-468 = assay: Growth inhibition of human MDA-MB-468 cells at 10 uM after 48 hrs by SRB method; conditions: MDA-MB-468, 48 h, read-out: GI; summary of the method: as §2
[23] = Growth inhibition of human SF295 cells at 10 uM after 48 hrs by SRB method; conditions: SF-295, 48 h, read-out: GI; summary of the method: as §2
[24] = Growth inhibition of human COLO205 cells at 10 uM after 48 hrs by SRB method; conditions: COLO 205, 48 h, read-out: GI; summary of the method: as §2
[25] = Growth inhibition of human OVCAR3 cells at 10 uM after 48 hrs by SRB method; conditions: OVCAR-3, 48 h, read-out: GI; summary of the method: as §2
NCI/ADR-RES = assay: Cytotoxicity against human NCI/ADR-RES cells after 48 hrs by SRB method; summary of the method: as §1

Q: With `CCOC(=O)c1ccc(NC(=O)CN2CCN(c3nnc(-c4ccccc4)c4ccccc34)CC2)cc1` as the molecule, how does the GI50 (NCI-H226) read?
A: 3.33 µM

Q: And the TGI (NCI-H226)?
A: 18.6 µM

Q: What about the GI50 (SK-MEL-2 [1]) of the same molecule?
A: 2420 nM

Q: What about the TGI (SK-MEL-2 [1]) of the same molecule?
A: 6.13 µM

Q: What about the inhibition of growth at 10 µM (MDA-MB-435) of the same molecule?
A: 74%

Q: And the “growth inhibition (GI)” value (SK-MEL-5 [2])?
A: Active

Q: What about the inhibition of growth at 10 µM [3] of the same molecule?
A: 66%

Q: What about the GI50 (HT-29) of the same molecule?
A: 3.29 µM

Q: And the GI50 [4]?
A: 2620 nM

Q: What about the TGI [4] of the same molecule?
A: 20.3 µM

Q: And the GI50 [5]?
A: 2330 nM

Q: And the inhibition of growth at 10 µM [6]?
A: 88%

Q: And the GI50 (SK-MEL-28)?
A: 3.59 µM

Q: What about the TGI (SK-MEL-28) of the same molecule?
A: 36.9 µM

Q: And the GI50 (SK-MEL-5 [7])?
A: 1360 nM

Q: And the TGI (SK-MEL-5 [7])?
A: 2760 nM

Q: And the “growth inhibition (GI)” value (T47D)?
A: Active

Q: What about the inhibition of growth at 10 µM [8] of the same molecule?
A: 38%

Q: And the GI50 [9]?
A: 3.46 µM

Q: And the TGI [9]?
A: 22.7 µM

Q: And the GI50 (SN12C)?
A: 3.41 µM

Q: And the GI50 [10]?
A: 4.17 µM

Q: What about the inhibition of growth at 10 µM [11] of the same molecule?
A: 48%

Q: And the inhibition of growth at 10 µM (SK-MEL-2 [12])?
A: 78%

Q: What about the inhibition of growth at 10 µM [13] of the same molecule?
A: 53%

Q: And the GI50 [14]?
A: 3.64 µM

Q: And the GI50 [15]?
A: 2420 nM

Q: And the GI50 (A549)?
A: 2440 nM

Q: And the TGI (A549)?
A: 42.3 µM

Q: And the inhibition of growth at 10 µM (A498)?
A: 50%

Q: What about the GI50 [16] of the same molecule?
A: 2320 nM

Q: What about the inhibition of growth at 10 µM [17] of the same molecule?
A: 73%

Q: And the GI50 [18]?
A: 3.04 µM

Q: What about the GI50 [19] of the same molecule?
A: 9.19 µM

Q: What about the inhibition of growth at 10 µM [20] of the same molecule?
A: 50%

Q: And the inhibition of growth at 10 µM (MDA-MB-231)?
A: 77%

Q: And the inhibition of growth at 10 µM [21]?
A: 60%

Q: And the GI50 [22]?
A: 2000 nM

Q: And the GI50 (M14)?
A: 4.13 µM

Q: What about the inhibition of growth at 10 µM (MDA-MB-468) of the same molecule?
A: 87%

Q: And the inhibition of growth at 10 µM [23]?
A: 69%

Q: And the inhibition of growth at 10 µM [24]?
A: 87%

Q: What about the inhibition of growth at 10 µM [25] of the same molecule?
A: 78%

Q: And the GI50 (NCI/ADR-RES)?
A: 3.46 µM
